Screens as filed in PubChem BioAssay.
Compounds with a hit are over-represented: about 2.4% of the library has one in this group of screens.
LMPTP inh: LMPTP phosphatase inhibitors, primary screen, biochemical, fluorescence intensity, uHTS; Low molecular weight phosphotyrosine protein phosphatase (Homo sapiens), P24666; recombinant LMPTP-A, OMFP fluorogenic substrate; inhibition, % at 20 µM; 360,000 tested, 0.22% active; AID 651560, 2012;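 active = compounds that cut the enzyme signal by at least half of the control window in the single-dose screen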;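 also: plate controls were DMSO wells with enzyme plus substrate for no effect and substrate without enzyme for full effect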
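Test system: LMPTP-A, protein tyrosine phosphatase of low molecular weight; Input: 0.625 nM enzyme; Incubation: 50 min dark incubation at room temperature; Signal: endpoint fluorescence intensity from OMFP dephosphorylation; Read-out basis: % inhibition versus control wells.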
DNMT1 block: human DNMT1 methyltransferase inhibitors, primary screen, biochemical, molecular beacon, fluorescence, HinP1I cleavage, uHTS. DNA (cytosine-5)-methyltransferase 1 (Homo sapiens), P26358. inhibition (reported as % activation of signal), % at 10 µM. AID 588458, 2011. 360,000 tested, 0.83% active; in the data active = inhibition above about 50%
NadD block: inhibitors of S. aureus NadD, primary screen, biochemical, colorimetric, uHTS; AID 602399, 2012; purified NadD enzyme, colorimetric absorbance read-out; inhibition, % at 20 µM; Nicotinate-nucleotide adenylyltransferase NadD (Staphylococcus aureus N315); 360,000 tested, 0.78% active; in the data active = inhibition above about 26%
SUMO1-SIM PPI: modulators of SUMO1 protein-protein interactions, primary screen, biochemical, uHTS | inhibition, % at 20 µM | Small ubiquitin-related modifier 1 (Homo sapiens), P63165 | 360,000 tested, 0.33% active | AID 602429, 2012 | SUMO1 binding to a labelled peptide, TR-FRET, 1 h; in the data active = inhibition above about 37%
Scp1 inh: Scp-1 phosphatase inhibitors, primary screen, biochemical, colorimetric, uHTS; Carboxy-terminal domain RNA polymerase II polypeptide A small phosphatase 1 (Homo …; Recombinant Scp1, phosphopeptide, malachite green phosphate absorbance; inhibition, % at 20 µM; 340,000 tested, 0.88% active; AID 493091, 2011;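 active = inhibition above about 50% at 20 µM, limit read from the data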;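 also: plate controls were DMSO wells with enzyme for no effect and wells lacking enzyme for full effect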
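assay system = SCP-1 phosphatase catalytic domain, residues 76-261 | buffer or medium = 50 mM Tris acetate pH 5.5, 0.005% Tween-20, 10 mM MgCl2 | incubation = enzyme reaction 45 min at room temperature, colour 5 min, stabilisation 30 min | signal = Phosphate-binding colour reagent, absorbance read at 630 nm | measure = % inhibition at 20 µM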
STEP block: STEP phosphatase inhibitors, primary screen, biochemical, fluorescence intensity, uHTS | AID 588621, 2011 | Tyrosine-protein phosphatase non-receptor type 5 (Homo sapiens), P54829 | inhibition, % at 20 µM | 360,000 tested, 0.25% active | recombinant STEP, OMFP fluorogenic substrate;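 active = inhibition at 20 µM, scaled per plate between control wells, above about 37%, limit read from the data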;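 also: 0% = DMSO with enzyme and substrate and 100% = substrate only without enzyme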
Target sequence (P54829 whole entry, looked up): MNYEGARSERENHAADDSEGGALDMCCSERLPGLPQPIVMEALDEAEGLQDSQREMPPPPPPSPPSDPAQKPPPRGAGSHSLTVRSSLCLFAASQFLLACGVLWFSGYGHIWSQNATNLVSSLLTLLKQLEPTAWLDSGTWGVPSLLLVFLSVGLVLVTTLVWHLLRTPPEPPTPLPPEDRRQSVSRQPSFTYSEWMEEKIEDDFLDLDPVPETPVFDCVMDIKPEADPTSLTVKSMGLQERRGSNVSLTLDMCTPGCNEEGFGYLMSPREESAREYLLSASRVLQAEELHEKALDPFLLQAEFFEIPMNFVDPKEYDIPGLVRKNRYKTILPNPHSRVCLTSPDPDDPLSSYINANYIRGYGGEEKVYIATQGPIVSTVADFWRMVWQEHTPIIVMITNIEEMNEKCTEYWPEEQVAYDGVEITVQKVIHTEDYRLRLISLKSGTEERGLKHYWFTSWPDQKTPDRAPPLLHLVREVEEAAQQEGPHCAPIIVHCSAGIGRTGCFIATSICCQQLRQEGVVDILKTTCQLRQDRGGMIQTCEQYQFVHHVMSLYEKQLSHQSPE
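Measure: Control-normalized % inhibition with plate pattern correction | Test system: STEP phosphatase, cell-free reaction | Medium: pH 6.0 Bis-Tris with DTT and Tween 20 | Technique: Fluorescence, 480/540 nm | Times: Reaction 20 min, ambient temperature | Doses: Single compound dose of 20 µM, 1% DMSO final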
Scp-1 conf: Scp-1 phosphatase inhibitors, retest, confirmation, biochemical, colorimetric, single concentration; shares compounds with Scp1 inh; inhibition, % at 20 µM; recombinant SCP-1 catalytic domain, phosphate release, malachite green absorbance; 2,500 tested, 61% active; AID 540281, 2011;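 also: plate controls were DMSO with enzyme for no effect and buffer wells lacking enzyme for full effect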
MG interference: colorimetric readout interference by compounds, confirmation, artefact control for Scp-1 inhibitor project, biochemical, single concentration. apparent inhibition (interference), % at 20 µM. shares compounds with Scp1 inh. Colorimetric interference counterscreen, malachite green absorbance 630 nm. 2,500 tested, under 10 active;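 also: compounds added after enzyme reaction finished so only phosphate colour detection is probed; plate controls were DMSO wells with completed Scp-1 reaction for no effect and substrate wells lacking enzyme for full effect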
Scp-1 Tm shift: Scp-1 binding by thermal shift, confirmation, orthogonal assay for Scp-1 inhibitor project, biophysical, differential scanning fluorimetry | shares compounds with Scp1 inh | Recombinant SCP1, Sypro Orange thermal shift Tm | thermal shift relative to vanadate control, % at 40 µM | 1,500 tested, 25% active;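 active = substances whose mean melting-temperature shift, as a percentage of the reference inhibitor's shift, reaches about 5.3%, limit read from the data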;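 also: 0% = Tm of DMSO wells and 100% = Tm with sodium orthovanadate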
The depositor's hits bear a star; x = not tested or not shown.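 The calls were made as follows, unless noted: active = inhibition of at least 30% at 20 µM; inactive = the rest.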

SMILES	LMPTP inh	DNMT1 block	NadD block	SUMO1-SIM PPI	Scp1 inh	STEP block	Scp-1 conf	MG interference	Scp-1 Tm shift
CCS(=O)(=O)Nc1ccc(-c2nc3cccnc3s2)cc1	0.5	-4.2	-5.2	-9.7	-1.2	4.0	x	x	x
O=C(O)CC1Sc2ccccc2NC1=O (stereo not given)	-1.3	-3.2	-0.5	1.2	-3.1	0.2	x	x	x
O=C(Cc1cccc2ccccc12)NC(=S)Nc1cccc(C(=O)O)c1	-0.7	-2.6	-6.9	1.2	-5.0	2.9	x	x	x
COc1ccc(NC(=O)CN(C)C(=O)c2c(-c3c(F)cccc3Cl)noc2C)cc1	-0.8	-0.7	-4.6	8.6	-9.6	-2.0	x	x	x
O=C1CCCC2=C1C(c1ccccn1)Nc1ccc(C(=O)c3ccccc3)cc1N2 (stereo not given)	-0.4	-2.1	1.3	2.0	-4.1	0.3	x	x	x
O=C(CCN1C(=O)/C(=C/c2ccc(Cl)cc2)SC1=S)Nc1cccc(C(=O)O)c1	1.4	-0.2	12.8	-6.9	89.0*	9.8	66.3*	-3.2	9.7*
Cc1ccccc1CSc1ccc(S(=O)(=O)N2CCCC2)cn1	1.5	-2.3	-4.7	4.8	-21.0	-0.7	x	x	x
CN(Cc1cnc2nc(N)nc(N)c2n1)c1ccc(C(=O)NC(CCC(=O)O)C(=O)O)cc1C(F)(F)F (stereo not given)	24.9	8.9	4.4	12.5	50.1*	3.8	3.3	-7.9	x
Cc1ccc(CCNC(=O)CCNS(=O)(=O)c2ccc3c(c2)oc(=O)n3C)cc1	-1.5	1.6	-0.8	2.2	-2.2	-2.4	-2.9	-1.0	x
CCOC(=O)c1ccc(S(=O)(=O)NNC(=O)Cc2csc(C)n2)cc1	-2.3	8.5	3.5	2.0	2.8	-1.4	x	x	x
C[C@H](CO)N1C[C@H](C)[C@@H](CN(C)C(=O)NC2CCCCC2)Oc2ccc(NS(=O)(=O)c3cccs3)cc2C1=O	-1.6	1.2	-3.3	2.3	56.2*	0.3	2.4	-18.9	x
Cc1ccc(C(=O)N/N=C\C=C\c2ccc(Br)cc2)cn1	1.0	6.2	6.3	-19.1	72.1*	6.0	47.6*	-6.0	-16.2
CCCCn1c(N)c(N(CC(C)C)C(=O)C2CC(=O)N(Cc3ccccc3)C2)c(=O)[nH]c1=O (stereo not given)	-1.1	-0.5	3.8	-1.3	-2.3	-0.6	-15.9	-12.8	x
Cc1ccc(/C=C2\SC(=S)N(CCCC(=O)Nc3cccc(C(=O)O)c3)C2=O)cc1	1.8	1.8	16.1	-10.2	40.0	7.1	x	x	x
CC(C)(C)OC(=O)N1CCC[C@H]1C(=O)NCc1ccc(Cl)cc1Cl	-0.2	-1.9	-3.4	0.4	-2.3	0.7	x	x	x
CCOC(=O)c1cccc(NC(=O)Cn2cc3c(n2)CCC(C)C3)c1 (stereo not given)	-0.3	0.6	-2.1	6.5	67.5*	3.0	-1.2	-9.8	x
Cn1c(NN)nc2c1c(=O)n(Cc1ccccc1)c(=O)n2C	8.5	-5.3	0.3	-1.6	68.5*	7.6	62.3*	5.0	9.4*
